{
  "source": "ChEMBL document CHEMBL3616466",
  "about": "“Pyrazolo[3,4-h]quinolines promising photosensitizing agents in the treatment of cancer” (Eur J Med Chem, 2015)",
  "key": {"Jurkat [1]": {"test_system": "Jurkat", "assay": "Photocytotoxicity against human Jurkat cells assessed as growth inhibition at 2.5 J/cm'2 irradiation for 30 mins followed by drug treated for 72 hrs by MTT assay", "type": "functional", "settings": "light or radiation study", "summary_of_the_method": "(§1)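 Cells seeded at 5 × 10³ per well and pre-incubated 24 h. Drug dilutions in HBSS (pH 7.2, from DMSO stock) added for 30 min at 37 °C, then UV-A irradiation at the stated dose. Drug solution then replaced with culture medium and plates incubated 72 h. Viability by MTT; GI50 from concentration series.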"}, "Jurkat [2]": {"test_system": "Jurkat", "assay": "Photocytotoxicity against human Jurkat cells assessed as growth inhibition at 1.25 J/cm'2 irradiation for 30 mins followed by drug treated for 72 hrs by MTT assay", "type": "functional", "settings": "light or radiation study", "summary_of_the_method": "as §1"}, "HL-60 [3]": {"test_system": "HL-60", "assay": "Photocytotoxicity against human HL60 cells assessed as growth inhibition at 2.5 J/cm'2 irradiation for 30 mins followed by drug treated for 72 hrs by MTT assay", "type": "functional", "settings": "HL-60, light or radiation study", "summary_of_the_method": "as §1"}, "HL-60 [4]": {"test_system": "HL-60", "assay": "Photocytotoxicity against human HL60 cells assessed as growth inhibition at 1.25 J/cm'2 irradiation for 30 mins followed by drug treated for 72 hrs by MTT assay", "type": "functional", "settings": "HL-60, light or radiation study", "summary_of_the_method": "as §1"}, "MCF7 [5]": {"test_system": "MCF7", "assay": "Photocytotoxicity against human MCF7 cells assessed as growth inhibition at 3.75 J/cm'2 irradiation for 30 mins followed by drug treated for 72 hrs by MTT assay", "type": "functional", "settings": "MCF7, light or radiation study", "summary_of_the_method": "as §1"}, "MCF7 [6]": {"test_system": "MCF7", "assay": "Photocytotoxicity against human MCF7 cells assessed as growth inhibition at 2.5 J/cm'2 irradiation for 30 mins followed by drug treated for 72 hrs by MTT assay", "type": "functional", "settings": "MCF7, light or radiation study", "summary_of_the_method": "as §1"}, "A549 [7]": {"test_system": "A549", "assay": "Photocytotoxicity against human A549 cells assessed as growth inhibition at 3.75 J/cm'2 irradiation for 30 mins followed by drug treated for 72 hrs by MTT assay", "type": "functional", "settings": "A549, light or radiation study", "summary_of_the_method": "as §1"}, "A549 [8]": {"test_system": "A549", "assay": "Photocytotoxicity against human A549 cells assessed as growth inhibition at 2.5 J/cm'2 irradiation for 30 mins followed by drug treated for 72 hrs by MTT assay", "type": "functional", "settings": "A549, light or radiation study", "summary_of_the_method": "as §1"}, "LoVo [9]": {"test_system": "LoVo", "assay": "Photocytotoxicity against human LoVo cells assessed as growth inhibition at 3.75 J/cm'2 irradiation for 30 mins followed by drug treated for 72 hrs by MTT assay", "type": "functional", "settings": "light or radiation study", "summary_of_the_method": "as §1"}, "LoVo [10]": {"test_system": "LoVo", "assay": "Photocytotoxicity against human LoVo cells assessed as growth inhibition at 2.5 J/cm'2 irradiation for 30 mins followed by drug treated for 72 hrs by MTT assay", "type": "functional", "settings": "light or radiation study", "summary_of_the_method": "as §1"}, "A549 [11]": {"test_system": "A549", "assay": "Photocytotoxicity against human A549 cells assessed as inhibition of colony formation at 2.5 J/cm'2 irradiation after 1 to 2 weeks using crystal violet staining by optical microscopy", "type": "functional, cell-based", "summary_of_the_method": "(§2)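 A-549 cells (10 × 10³) plated in dishes. After 24 h, irradiated at 2.5 J/cm² with compound at varying concentrations. Medium replaced, then cultured 1–2 weeks with medium changes every 2–3 days. Stained with crystal violet; colonies of ≥50 cells counted visually. Expressed as % of untreated cells; mean ± SEM of three experiments.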"}, "[12]": {"assay": "Induction of singlet oxygen generation measured after UV-A irradiation by RNO bleaching assay", "type": "physicochemical", "summary_of_the_method": "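Compound (2.2 × 10⁻⁵ M), RNO (4 × 10⁻⁵ M) and imidazole (4 × 10⁻⁵ M) in phosphate buffer pH 7.3 irradiated with increasing UV-A doses. Absorbance read at 440 nm; reported as % RNO bleaching.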"}, "[13]": {"assay": "Induction of superoxide anion generation measured after UV-A irradiation by NBT reduction assay", "type": "physicochemical", "summary_of_the_method": "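Compound (10⁻⁵ M) with nitroblue tetrazolium (1.6 × 10⁻⁴ M) in carbonate buffer pH 10 irradiated with increasing UV-A doses. Absorbance at 560 nm followed as the superoxide read-out.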"}, "Jurkat [14]": {"test_system": "Jurkat", "assay": "Induction of apoptosis in human Jurkat cells assessed as reduction in alive cells using Annexin-V and propidium iodide staining at 1 to 2 uM measured 24 hrs post 2.5 J/cm'2 irradiation by flow cytometry analysis", "type": "functional, cell-based", "summary_of_the_method": "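Jurkat cells irradiated (2.5 J/cm²) with compound at 1 or 2 µM. After 24 h, co-stained with Annexin V-FITC and PI and analysed by flow cytometry (excitation 488 nm; emission 525 and 585 nm). Mean of three independent experiments.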"}, "Jurkat [15]": {"test_system": "Jurkat", "assay": "Induction of apoptosis in human Jurkat cells assessed as increase in cleaved caspase 3 level at 1 uM measured 24 hrs post 2.5 J/cm'2 irradiation by Western blot analysis", "type": "functional, cell-based", "summary_of_the_method": "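Jurkat cells irradiated (2.5 J/cm²) with compound at 1 µM. At 24 h, cells washed in cold PBS and lysed on ice for 20 min. 20 µg protein run on 8–16% gradient gels and transferred to nitrocellulose. Probed with rabbit anti-caspase-3 and β-actin (1:1000, 2 h), then peroxidase anti-rabbit IgG; ECL detection.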"}, "Jurkat [16]": {"test_system": "Jurkat", "assay": "Induction of apoptosis in human Jurkat cells assessed as reduction in mitochondrial potential at 1 to 2 uM using JC-1 staining measured 24 hrs post 2.5 J/cm'2 irradiation by FACS assay", "type": "functional, cell-based", "summary_of_the_method": "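At 24 h after 2.5 J/cm² irradiation with compound at 1 or 2 µM, Jurkat cells were pelleted and resuspended in HBSS with 1 µM JC-1. After 10 min at 37 °C, fluorescence read at 530 and 590 nm by flow cytometry. Mean ± SEM, n=3.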"}, "Jurkat [17]": {"test_system": "Jurkat", "assay": "Induction of apoptosis in human Jurkat cells assessed as ROS production at 1 to 2 uM using HE and DCFDA staining measured 24 hrs post 2.5 J/cm'2 irradiation by FACS assay", "type": "functional, cell-based"}, "Jurkat [18]": {"test_system": "Jurkat", "assay": "Induction of apoptosis in human Jurkat cells assessed as lysosome death at 1 to 2 uM using acridine orange staining measured 24 hrs post 2.5 J/cm'2 irradiation by flow cytometry", "type": "functional, cell-based"}, "Escherichia coli": {"test_system": "Escherichia coli", "assay": "Induction of DNA damage in Escherichia coli pBR322 DNA measured at 7.5 J/cm'2 UV-A irradiation by neutral agarose electrophoresis", "summary_of_the_method": "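pBR322 plasmid (100 ng) in 10 mM phosphate buffer pH 7.2 irradiated at 7.5 J/cm² UV-A with compound at a compound/DNA ratio of 3/1. Aliquots incubated at 37 °C with Fpg or Endo III. Run on 1% agarose in TAE at 70 V for 4 h; supercoiled, open circular and linear bands quantified.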"}, "Jurkat [19]": {"test_system": "Jurkat", "assay": "Induction of lipid peroxidation in human Jurkat cells at 2 uM measured 24 hrs post 2.5 J/cm'2 irradiation by TBA assay", "type": "functional, cell-based", "summary_of_the_method": "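TBA test for TBARS performed on supernatant medium and on cell lysates 24 h post-irradiation. Mean ± SEM of three experiments.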"}, "A549 [20]": {"test_system": "A549", "assay": "Photocytotoxicity against human A549 cells assessed as inhibition of colony formation at 0.0625 to 0.5 uM measured 24 hrs post 2.5 J/cm'2 irradiation after 1 to 2 weeks by optical microscopy", "type": "functional, cell-based", "summary_of_the_method": "as §2"}, "MCF7 [21]": {"test_system": "MCF7", "assay": "Ratio of angelicin GI50 to compound GI50 for human MCF7 cells assessed as growth inhibition at 3.75 J/cm'2 irradiation for 30 mins followed by drug treated for 72 hrs by MTT assay", "type": "functional", "summary_of_the_method": "(§3)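 Cells were pre-incubated 30 min at 37 °C with drug in HBSS, irradiated, then drug replaced with medium. Ratio is angelicin GI50 divided by compound GI50.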"}, "LoVo [22]": {"test_system": "LoVo", "assay": "Ratio of angelicin GI50 to compound GI50 for human LoVo cells assessed as growth inhibition at 3.75 J/cm'2 irradiation for 30 mins followed by drug treated for 72 hrs by MTT assay", "type": "functional", "summary_of_the_method": "as §3"}, "Jurkat [23]": {"test_system": "Jurkat", "assay": "Cytotoxicity against human Jurkat cells assessed as growth inhibition after 72 hrs by MTT assay", "type": "functional"}, "HL-60 [24]": {"test_system": "HL-60", "assay": "Cytotoxicity against human HL60 cells assessed as growth inhibition after 72 hrs by MTT assay", "type": "functional", "settings": "HL-60, 72 h"}, "A549 [25]": {"test_system": "A549", "assay": "Cytotoxicity against human A549 cells assessed as growth inhibition after 72 hrs by MTT assay", "type": "functional", "settings": "A549, 72 h", "summary_of_the_method": "(§4)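 Cells (5 × 10³ per well) pre-incubated 24 h at 37 °C, 5% CO₂, then exposed in the dark to serial concentrations diluted from DMSO stock into complete medium for 72 h at 37 °C. Viability read by MTT; GI50 derived. LoVo in Ham's F-12, MCF-7 and A-549 in DMEM, all with 10% FBS and penicillin/streptomycin.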"}, "MCF7 [26]": {"test_system": "MCF7", "assay": "Cytotoxicity against human MCF7 cells assessed as growth inhibition after 72 hrs by MTT assay", "type": "functional", "settings": "MCF7, 72 h", "summary_of_the_method": "as §4"}, "LoVo [27]": {"test_system": "LoVo", "assay": "Cytotoxicity against human LoVo cells assessed as growth inhibition after 72 hrs by MTT assay", "type": "functional", "summary_of_the_method": "as §4"}},
  "note": "Activity calls are given as the source filed them. The rule behind the calls is not given here.",
  "data": [
    {"molecule": "COc1ccc(-n2ncc3c2ccc2cc(S(=O)(=O)c4ccccc4)c(=O)n(C)c23)cc1", "values": [
      {"measurement": "GI50", "setting": "Jurkat [1]", "value": 250, "unit": "nM"},
      {"measurement": "GI50", "setting": "Jurkat [2]", "value": 580, "unit": "nM"},
      {"measurement": "GI50", "setting": "HL-60 [3]", "value": 440, "unit": "nM"},
      {"measurement": "GI50", "setting": "HL-60 [4]", "value": 610, "unit": "nM"},
      {"measurement": "GI50", "setting": "MCF7 [5]", "value": 140, "unit": "nM"},
      {"measurement": "GI50", "setting": "MCF7 [6]", "value": 290, "unit": "nM"},
      {"measurement": "GI50", "setting": "A549 [7]", "value": 80, "unit": "nM"},
      {"measurement": "GI50", "setting": "A549 [8]", "value": 270, "unit": "nM"},
      {"measurement": "GI50", "setting": "LoVo [9]", "value": 90, "unit": "nM"},
      {"measurement": "GI50", "setting": "LoVo [10]", "value": 190, "unit": "nM"},
      {"measurement": "Activity", "setting": "A549 [11]", "value": "Dose-dependent effect"},
      {"measurement": "Activity", "setting": "[12]", "value": "Active"},
      {"measurement": "Activity", "setting": "[13]", "value": "Active"},
      {"measurement": "Activity", "setting": "Jurkat [14]", "value": "Active"},
      {"measurement": "Activity", "setting": "Jurkat [15]", "value": "Active"},
      {"measurement": "Activity", "setting": "Jurkat [16]", "value": "Active"},
      {"measurement": "Activity", "setting": "Jurkat [17]", "value": "Active"},
      {"measurement": "Activity", "setting": "Jurkat [18]", "value": "Active"},
      {"measurement": "Activity", "setting": "Escherichia coli", "value": "inactive"},
      {"measurement": "Activity", "setting": "Jurkat [19]", "value": "Active"},
      {"measurement": "Activity", "setting": "A549 [20]", "value": "Dose-dependent effect"},
      {"measurement": "Ratio IC50", "setting": "MCF7 [21]", "value": 10},
      {"measurement": "Ratio IC50", "setting": "LoVo [22]", "value": 12},
      {"measurement": "GI50", "setting": "Jurkat [23]", "value": "> 20000", "unit": "nM"},
      {"measurement": "GI50", "setting": "HL-60 [24]", "value": "> 20000", "unit": "nM"},
      {"measurement": "GI50", "setting": "A549 [25]", "value": "> 20000", "unit": "nM"},
      {"measurement": "GI50", "setting": "MCF7 [26]", "value": 9600, "unit": "nM"},
      {"measurement": "GI50", "setting": "LoVo [27]", "value": "> 20000", "unit": "nM"}
    ]}
  ]
}
